In brackets after ≈: the same amount, converted by molar mass. Activity calls are given as the source filed them. No cut-off for these calls is given here.
Tests used:
[1] = Volume of distribution at steady state in rat at 1 mg/kg, iv; type: ADME, organism-based; parameters: dose 1 mg/kg, route intravenous; settings: in vivo, read-out: Vdss
Rattus norvegicus [2] = assay: Antiinflammatory activity in Sprague-Dawley rat assessed as inhibition of LPS-induced bronchoalveolar lavage neutrophils measured as LPS duration at 0.1 mg/ml, inhalation administered as nebulized suspension; type: functional, organism-based
In short: (§1)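 Duration protocol: rats received a nose-only inhalation of nebulized aqueous compound solution 12 h before LPS challenge. Dose is expressed as mg/mL nebulizer concentration. Readout was LPS-induced pulmonary neutrophilia, with terminal lung concentration (nM) measured. Groups held 8−10 animals per treatment.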

[3] = Fraction unbound in rat plasma; type: ADME, cell-free
[4] = Fraction unbound in human plasma; type: ADME, cell-free
[5] = Half life in rat at 1 mg/kg, iv; type: ADME, organism-based; parameters: dose 1 mg/kg, route intravenous; settings: in vivo
In short: (§2)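 Rat pharmacokinetics were run at 1 mg/kg, given iv or by intratracheal instillation, with 2−3 animals per study.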

CYP (isoform not stated) = assay: Time dependent inhibition of CYP (unknown origin) at 50 uM; type: ADME; settings: human; read-out: TDI
Rattus norvegicus [6] = assay: Antiinflammatory activity in Sprague-Dawley rat assessed as inhibition of LPS-induced bronchoalveolar lavage neutrophils at 0.1 mg/ml, inhalation administered as nebulized suspension; type: functional, organism-based
In short: (§3)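 Rats were given the compound as an aqueous nebulized aerosol by nose-only inhalation 30 min before LPS challenge. Dose is expressed as mg/mL nebulizer concentration. Lung neutrophilia was the readout, and terminal lung concentration (nM) was measured. Groups held 8−10 animals per treatment.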

Rattus norvegicus [7] = assay: Antiinflammatory activity in Sprague-Dawley rat assessed as inhibition of LPS-induced bronchoalveolar lavage neutrophils at 0.01 mg/ml, inhalation administered as nebulized suspension; type: functional; in short: as §3
Cytochrome P450 3A4 = Cytochrome P450 3A4 (Homo sapiens, UniProt P08684); assay: Inhibition of CYP3A4 (unknown origin); type: ADME
[8] = target: Voltage-gated inwardly rectifying potassium channel KCNH2 (Homo sapiens, UniProt Q12809); assay: Inhibition of human ERG
[9] = Intrinsic clearance in human liver microsomes; type: ADME; settings: read-out: CLH
[10] = Clearance in rat at 1 mg/kg, iv; type: ADME, organism-based; parameters: dose 1 mg/kg, route intravenous; settings: in vivo; in short: as §2
[11] = Lipophilicity, log D of the compound; type: physicochemical; settings: octanol/water
[12] = Aqueous solubility of the compound at pH 7.4; type: physicochemical; settings: aqueous medium
Rattus norvegicus [13] = assay: Apparent volume of distribution in rat at 1 mg/kg, iv; type: ADME, organism-based; parameters: dose 1 mg/kg, route intravenous; settings: in vivo; in short: as §2
Cytochrome P450 2C19 = Cytochrome P450 2C19 (Homo sapiens, UniProt P33261); assay: Inhibition of CYP2C19 (unknown origin); type: ADME
[14] = Intrinsic clearance in rat hepatocytes measured per 10^6 cells; type: ADME, cell-based, Hepatocyte; settings: read-out: CLH
PBMC = assay: Antiinflammatory activity in human PBMC assessed as inhibition of LPS-induced TNFalpha production after 20 hrs by fluorescence linked immunosorbant assay; type: functional, cell-based
Cytochrome P450 2D6 = Cytochrome P450 2D6 (Homo sapiens, UniProt P10635); assay: Inhibition of CYP2D6 (unknown origin); type: ADME
Cytochrome P450 2C9 = Cytochrome P450 2C9 (Homo sapiens, UniProt P11712); assay: Inhibition of CYP2C9 (unknown origin); type: ADME
Rattus norvegicus [15] = assay: Antiinflammatory activity in Sprague-Dawley rat assessed as inhibition of LPS-induced bronchoalveolar lavage neutrophils measured as LPS duration at 0.01 mg/ml, inhalation administered as nebulized suspension; type: functional, organism-based; settings: 0.1 mg/ml, in the assay text read “0.1 mg/ml” for “0.01 mg/ml”; in short: as §1
Rattus norvegicus [16] = assay: Antiinflammatory activity in Sprague-Dawley rat assessed as inhibition of LPS-induced bronchoalveolar lavage neutrophils measured as terminal lung concentration at 0.003 mg/ml, inhalation administered as nebulized suspension; type: functional; in short: as §3
Rattus norvegicus [17] = assay: Antiinflammatory activity in Sprague-Dawley rat assessed as inhibition of LPS-induced bronchoalveolar lavage neutrophils measured as terminal lung concentration at 0.03 mg/ml, inhalation administered as […] treated 12 hrs before LPS; type: functional; in short: as §1
Blood [18] = assay: tissue or blood; settings: Rattus norvegicus, 20 h, read-out: pIC50 (converted)
[19] = Clearance in dog; type: ADME, organism-based, Canis lupus familiaris; settings: in vivo
Rattus norvegicus [20] = assay: Antiinflammatory activity in nasally dosed Sprague-Dawley rat assessed as inhibition of LPS-induced bronchoalveolar lavage neutrophils measured as nebulizer concentration administered as […]; type: functional
In short: (§4)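 ED80 was derived from the nose-only nebulized-solution dose response in rats dosed 30 min before LPS challenge, with neutrophilia as the readout. ED80 is given as nebulizer concentration, as the matching terminal total lung concentration, and as lung deposited dose estimated from measured filter sample and terminal lung levels.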

Rattus norvegicus [21] = assay: Antiinflammatory activity in Sprague-Dawley rat assessed as inhibition of LPS-induced bronchoalveolar lavage neutrophils measured as terminal lung concentration at 0.01 mg/ml, inhalation administered as nebulized suspension; type: functional; in short: as §3
[22] = Oral bioavailability in rat at 1 mg/kg; type: ADME, organism-based; settings: in vivo
Rattus norvegicus [23] = assay: Antiinflammatory activity in Sprague-Dawley rat assessed as inhibition of LPS-induced bronchoalveolar lavage neutrophils measured as terminal lung concentration at 0.1 mg/ml, inhalation administered as […] treated 12 hrs before LPS; type: functional; in short: as §1
[24] = Half life in rat at 1 mg/kg, it; type: ADME, organism-based; parameters: dose 1 mg/kg, route endotracheal; settings: in vivo, inhaled or intranasal; in short: as §2
[25] = Apparent volume of distribution in dog; type: ADME, organism-based, Canis lupus familiaris; settings: in vivo, read-out: Vz/F
Rattus norvegicus [26] = assay: Antiinflammatory activity in nasally dosed Sprague-Dawley rat assessed as inhibition of LPS-induced bronchoalveolar lavage neutrophils measured as lung concentration administered as […]; type: functional; in short: as §4
[27] = Oral bioavailability in dog; type: ADME, organism-based, Canis lupus familiaris; settings: in vivo
[28] = Volume of distribution at steady state in dog; type: ADME, organism-based, Canis lupus familiaris; settings: in vivo, read-out: Vdss
Rattus norvegicus [29] = assay: Antiinflammatory activity in nasally dosed Sprague-Dawley rat assessed as inhibition of LPS-induced bronchoalveolar lavage neutrophils measured as lung deposited dose administered as […]; type: functional; in short: as §4
Rattus norvegicus [30] = assay: Antiinflammatory activity in Sprague-Dawley rat assessed as inhibition of LPS-induced bronchoalveolar lavage neutrophils measured as terminal lung concentration at 0.03 mg/ml, inhalation administered as nebulized suspension; type: functional; in short: as §3
Rattus norvegicus [31] = assay: Antiinflammatory activity in Sprague-Dawley rat assessed as inhibition of LPS-induced bronchoalveolar lavage neutrophils measured as terminal lung concentration at 0.3 mg/ml, inhalation administered as nebulized suspension treated 12 hrs before LPS; type: functional; settings: in the assay text read “nebulized solution” for “nebulized suspension”; in short: as §1
[32] = Half life in dog; type: ADME, organism-based, Canis lupus familiaris; settings: in vivo
Rattus norvegicus [33] = assay: Antiinflammatory activity in Sprague-Dawley rat assessed as inhibition of LPS-induced bronchoalveolar lavage neutrophils measured as terminal lung concentration at 0.1 mg/ml, inhalation administered as nebulized suspension; type: functional; in short: as §3
[34] = Lipophilicity, log K of the compound; type: physicochemical; settings: octanol/water
Rattus norvegicus [35] = assay: Antiinflammatory activity in Sprague-Dawley rat assessed as inhibition of LPS-induced bronchoalveolar lavage neutrophils at 0.03 mg/ml, inhalation administered as nebulized suspension; type: functional, organism-based; in short: as §3
[36] = target: T1, 3',5'-cyclic-AMP phosphodiesterase 4B (Rattus norvegicus, UniProt P14646)
T1 sequence (P14646 whole entry): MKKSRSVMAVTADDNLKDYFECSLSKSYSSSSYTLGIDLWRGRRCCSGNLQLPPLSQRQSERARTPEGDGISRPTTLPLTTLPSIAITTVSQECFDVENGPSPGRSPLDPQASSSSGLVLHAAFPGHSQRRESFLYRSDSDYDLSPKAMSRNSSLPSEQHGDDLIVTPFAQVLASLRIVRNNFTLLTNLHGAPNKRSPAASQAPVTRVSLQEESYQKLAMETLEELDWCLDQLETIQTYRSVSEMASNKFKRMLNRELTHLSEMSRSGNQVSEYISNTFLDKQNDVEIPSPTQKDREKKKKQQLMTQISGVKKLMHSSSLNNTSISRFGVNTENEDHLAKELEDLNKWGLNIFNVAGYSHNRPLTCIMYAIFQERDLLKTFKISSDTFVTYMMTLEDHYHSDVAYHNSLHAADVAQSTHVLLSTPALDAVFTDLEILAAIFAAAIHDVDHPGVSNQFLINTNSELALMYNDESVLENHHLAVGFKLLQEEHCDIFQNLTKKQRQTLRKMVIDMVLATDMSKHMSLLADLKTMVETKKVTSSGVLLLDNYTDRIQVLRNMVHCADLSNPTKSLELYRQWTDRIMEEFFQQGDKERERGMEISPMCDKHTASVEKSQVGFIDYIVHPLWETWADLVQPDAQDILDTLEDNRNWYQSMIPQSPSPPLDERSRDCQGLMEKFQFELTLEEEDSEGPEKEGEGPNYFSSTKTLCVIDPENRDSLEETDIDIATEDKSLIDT

[37] = target: 3',5'-cyclic-AMP phosphodiesterase 4A (Homo sapiens, UniProt P27815); assay: Inhibition of human PDE4A1A using [3H]cAMP by packard topcount scintillation counting analysis
Blood [38] = assay: Antiinflammatory activity in human whole blood assessed as inhibition of LPS-induced TNFalpha production after 20 hrs by ELISA; type: functional, tissue-based

Voltage-gated inwardly rectifying potassium channel KCNH2, sequence (Q12809 whole entry): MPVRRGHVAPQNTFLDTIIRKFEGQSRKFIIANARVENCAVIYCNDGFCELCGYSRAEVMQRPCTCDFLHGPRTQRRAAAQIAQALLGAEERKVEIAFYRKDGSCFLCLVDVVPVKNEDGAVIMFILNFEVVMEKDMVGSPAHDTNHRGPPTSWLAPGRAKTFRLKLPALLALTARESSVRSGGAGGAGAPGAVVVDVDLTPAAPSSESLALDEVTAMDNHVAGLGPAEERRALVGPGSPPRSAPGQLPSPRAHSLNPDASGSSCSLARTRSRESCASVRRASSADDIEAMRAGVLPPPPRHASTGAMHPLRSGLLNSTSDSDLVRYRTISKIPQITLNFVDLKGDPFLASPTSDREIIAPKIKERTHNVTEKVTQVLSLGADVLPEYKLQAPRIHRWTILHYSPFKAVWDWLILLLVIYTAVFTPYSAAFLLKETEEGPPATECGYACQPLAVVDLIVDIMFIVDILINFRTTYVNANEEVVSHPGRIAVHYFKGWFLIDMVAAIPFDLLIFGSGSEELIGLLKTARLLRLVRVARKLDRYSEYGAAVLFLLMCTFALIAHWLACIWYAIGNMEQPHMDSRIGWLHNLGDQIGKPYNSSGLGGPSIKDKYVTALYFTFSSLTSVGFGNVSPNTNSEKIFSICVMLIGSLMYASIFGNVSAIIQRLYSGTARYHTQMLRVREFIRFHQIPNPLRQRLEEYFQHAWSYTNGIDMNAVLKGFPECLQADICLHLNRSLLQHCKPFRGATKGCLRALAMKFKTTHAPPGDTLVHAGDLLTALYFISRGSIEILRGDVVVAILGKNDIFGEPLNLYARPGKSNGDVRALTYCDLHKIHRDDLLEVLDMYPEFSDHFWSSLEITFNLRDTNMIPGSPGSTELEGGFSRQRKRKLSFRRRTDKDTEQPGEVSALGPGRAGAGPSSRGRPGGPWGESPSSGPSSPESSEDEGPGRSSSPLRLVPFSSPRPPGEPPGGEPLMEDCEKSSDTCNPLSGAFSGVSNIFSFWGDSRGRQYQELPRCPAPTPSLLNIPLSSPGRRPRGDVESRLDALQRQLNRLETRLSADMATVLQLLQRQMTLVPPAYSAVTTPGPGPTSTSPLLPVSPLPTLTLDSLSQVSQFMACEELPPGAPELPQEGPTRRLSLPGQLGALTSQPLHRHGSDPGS
Cytochrome P450 2C19, sequence (P33261 whole entry): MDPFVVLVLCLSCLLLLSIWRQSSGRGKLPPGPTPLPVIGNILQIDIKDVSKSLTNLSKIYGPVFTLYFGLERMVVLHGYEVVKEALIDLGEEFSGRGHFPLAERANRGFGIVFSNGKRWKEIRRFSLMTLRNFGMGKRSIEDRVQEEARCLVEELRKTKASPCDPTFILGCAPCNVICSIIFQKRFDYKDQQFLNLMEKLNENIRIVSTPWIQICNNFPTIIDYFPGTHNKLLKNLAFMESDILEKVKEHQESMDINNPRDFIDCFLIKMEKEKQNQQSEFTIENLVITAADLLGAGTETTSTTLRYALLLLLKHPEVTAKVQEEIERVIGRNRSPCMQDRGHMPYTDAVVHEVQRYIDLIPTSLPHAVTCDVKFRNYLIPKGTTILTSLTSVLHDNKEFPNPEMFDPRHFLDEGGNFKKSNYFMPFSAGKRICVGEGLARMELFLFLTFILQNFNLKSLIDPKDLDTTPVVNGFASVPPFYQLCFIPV
Cytochrome P450 2C9, sequence (P11712 whole entry): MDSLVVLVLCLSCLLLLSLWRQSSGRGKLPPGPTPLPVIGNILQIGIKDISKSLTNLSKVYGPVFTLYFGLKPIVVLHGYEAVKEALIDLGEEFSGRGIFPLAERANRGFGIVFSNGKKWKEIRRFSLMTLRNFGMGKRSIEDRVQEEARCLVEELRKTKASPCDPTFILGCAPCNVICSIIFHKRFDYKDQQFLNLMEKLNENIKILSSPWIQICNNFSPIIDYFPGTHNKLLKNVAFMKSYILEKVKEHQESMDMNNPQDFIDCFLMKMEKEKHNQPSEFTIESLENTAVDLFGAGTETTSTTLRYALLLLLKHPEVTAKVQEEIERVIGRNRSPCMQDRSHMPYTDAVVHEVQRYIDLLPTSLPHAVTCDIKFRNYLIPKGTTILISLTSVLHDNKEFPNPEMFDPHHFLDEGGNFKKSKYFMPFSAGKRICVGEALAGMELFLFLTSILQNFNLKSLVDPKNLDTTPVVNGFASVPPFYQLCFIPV
Cytochrome P450 2D6, sequence (P10635 whole entry): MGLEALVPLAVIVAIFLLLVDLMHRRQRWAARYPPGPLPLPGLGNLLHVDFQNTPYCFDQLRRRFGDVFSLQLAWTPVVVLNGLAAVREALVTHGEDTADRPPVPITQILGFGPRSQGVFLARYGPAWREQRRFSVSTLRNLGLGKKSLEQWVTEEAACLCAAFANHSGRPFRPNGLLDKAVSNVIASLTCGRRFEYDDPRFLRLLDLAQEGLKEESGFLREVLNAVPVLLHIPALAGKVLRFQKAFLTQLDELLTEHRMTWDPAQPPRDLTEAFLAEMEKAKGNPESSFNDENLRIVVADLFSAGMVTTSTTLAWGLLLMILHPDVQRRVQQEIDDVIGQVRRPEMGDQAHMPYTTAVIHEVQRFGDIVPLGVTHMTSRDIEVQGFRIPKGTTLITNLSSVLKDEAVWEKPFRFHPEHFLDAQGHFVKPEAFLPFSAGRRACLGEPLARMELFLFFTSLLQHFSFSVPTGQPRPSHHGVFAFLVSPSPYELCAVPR
3',5'-cyclic-AMP phosphodiesterase 4A, sequence (P27815 whole entry): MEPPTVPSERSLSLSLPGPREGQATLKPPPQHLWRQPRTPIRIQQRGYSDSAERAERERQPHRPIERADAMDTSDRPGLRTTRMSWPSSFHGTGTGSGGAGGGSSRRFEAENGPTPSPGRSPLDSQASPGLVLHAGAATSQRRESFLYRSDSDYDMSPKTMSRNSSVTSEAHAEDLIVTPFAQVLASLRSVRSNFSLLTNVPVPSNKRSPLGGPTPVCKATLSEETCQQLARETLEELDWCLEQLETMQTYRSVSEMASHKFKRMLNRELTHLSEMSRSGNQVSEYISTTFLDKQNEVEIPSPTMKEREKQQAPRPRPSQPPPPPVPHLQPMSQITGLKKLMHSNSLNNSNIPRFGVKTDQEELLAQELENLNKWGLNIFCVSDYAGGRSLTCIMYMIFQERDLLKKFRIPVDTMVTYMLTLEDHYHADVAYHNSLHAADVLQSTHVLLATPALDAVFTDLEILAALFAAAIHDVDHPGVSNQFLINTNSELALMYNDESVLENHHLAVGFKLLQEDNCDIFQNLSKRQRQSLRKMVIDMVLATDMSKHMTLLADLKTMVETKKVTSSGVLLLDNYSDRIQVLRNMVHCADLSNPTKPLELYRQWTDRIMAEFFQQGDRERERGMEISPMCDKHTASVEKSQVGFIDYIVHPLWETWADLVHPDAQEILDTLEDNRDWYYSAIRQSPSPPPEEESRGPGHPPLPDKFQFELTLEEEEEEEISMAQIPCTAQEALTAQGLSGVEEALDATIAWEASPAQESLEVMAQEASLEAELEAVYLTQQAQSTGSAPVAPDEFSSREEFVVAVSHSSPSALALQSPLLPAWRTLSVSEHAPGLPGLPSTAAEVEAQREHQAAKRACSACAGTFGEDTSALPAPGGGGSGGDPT
Cytochrome P450 3A4, sequence (P08684 whole entry): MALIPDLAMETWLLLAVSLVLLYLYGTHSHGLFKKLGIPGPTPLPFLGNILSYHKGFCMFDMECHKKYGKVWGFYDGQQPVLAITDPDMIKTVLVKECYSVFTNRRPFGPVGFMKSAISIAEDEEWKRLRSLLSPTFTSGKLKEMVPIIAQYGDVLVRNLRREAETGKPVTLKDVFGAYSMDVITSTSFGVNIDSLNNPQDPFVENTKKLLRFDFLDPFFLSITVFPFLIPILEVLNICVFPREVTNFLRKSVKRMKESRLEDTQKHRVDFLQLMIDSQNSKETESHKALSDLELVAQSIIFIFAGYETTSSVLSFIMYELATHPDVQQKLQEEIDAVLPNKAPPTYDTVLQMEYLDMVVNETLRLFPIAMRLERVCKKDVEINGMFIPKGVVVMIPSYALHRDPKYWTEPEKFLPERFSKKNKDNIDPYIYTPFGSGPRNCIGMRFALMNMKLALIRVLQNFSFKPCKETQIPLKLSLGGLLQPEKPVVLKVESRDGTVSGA

Cc1cc(C(=O)N[C@H]2CC[C@@H](NC(=O)c3cc(F)cnc3Oc3cccc(-c4ccc(O)cc4CN4CCOCC4)c3)CC2)nn1C
Vd [1]: 2.6 L/kg | inhibition (Rattus norvegicus [2]): Active | fraction unbound [3]: 0.1 | fraction unbound [4]: 0.056 | half-life [5]: 13 h | inhibition at 50 µM (CYP (isoform not stated)): 73% | inhibition (Rattus norvegicus [6]): Active | inhibition (INH) (Rattus norvegicus [7]): 37% | IC50 (Cytochrome P450 3A4): 501 nM | IC50 [8]: 31600 nM | microsomal CLint [9]: > 150 µL/min/mg | clearance [10]: 69 mL/min/kg | logD [11]: 3.1 | solubility [12]: 250 µM (≈ 161 µg/mL) | Vz/F (Rattus norvegicus [13]): 76 L/kg | IC50 (Cytochrome P450 2C19): 6310 nM | hepatocyte CLint [14]: 120 µL/min/1e6 cells | IC50 (PBMC): 0.0631 nM | IC50 (Cytochrome P450 2D6): > 10000 nM | IC50 (Cytochrome P450 2C9): 251 nM | inhibition (Rattus norvegicus [15]): Active

Cc1ccc(O)c(C(=O)N[C@H]2CC[C@@H](NC(=O)c3cc(F)cnc3Oc3cccc(-c4ccc(CN5C[C@@H](C)N[C@@H](C)C5)cc4CN4CCOCC4)c3)CC2)c1
Vd [1]: 16 L/kg | Activity (Rattus norvegicus [16]): 9 nM | inhibition (Rattus norvegicus [2]): Active | Activity (Rattus norvegicus [17]): 5 nM | fraction unbound [3]: 0.083 | fraction unbound [4]: 0.013 | half-life [5]: 7 h | IC50 (Blood [18]): 0.501 nM | inhibition (Rattus norvegicus [6]): Active | clearance [19]: 19 mL/min/kg | ED80 (Rattus norvegicus [20]): 60 µg/mL (≈ 78.4 µM) | inhibition (Rattus norvegicus [7]): Active | Activity (Rattus norvegicus [21]): 26 nM | IC50 [8]: 6310 nM | bioavailability [22]: < 16% | Activity (Rattus norvegicus [23]): 14 nM | half-life [24]: 9 h | microsomal CLint [9]: 78 µL/min/mg | Vd/F [25]: 25 L/kg | clearance [10]: 50 mL/min/kg | ED80 (Rattus norvegicus [26]): 78 nM | logD [11]: 2.8 | solubility [12]: 213 µM (≈ 163 µg/mL) | bioavailability [27]: 6% | Vd [28]: 13 L/kg | ED80 (Rattus norvegicus [29]): 0.6 µg/kg | Activity (Rattus norvegicus [30]): 88 nM | Activity (Rattus norvegicus [31]): 33 nM | half-life [32]: 15 h | Vz/F (Rattus norvegicus [13]): 30 L/kg | hepatocyte CLint [14]: 13 µL/min/1e6 cells | IC50 (PBMC): 0.0398 nM | Activity (Rattus norvegicus [33]): 123 nM | log K [34]: 1.88 | inhibition (Rattus norvegicus [35]): Active | IC50 [36]: 0.0251 nM | IC50 [37]: < 10 nM | IC50 (Blood [38]): 12.6 nM
